Experimental findings from ChEMBL document CHEMBL1926577, “Novel 1,3,4-heterodiazole analogues: synthesis and in-vitro antitumor activity” (2012) are described below.

What all share (type): functional
One experiment concerns NSCLC. Nature of the experiment: Growth inhibition of human NSCLC cells after 48 hrs by coulter counter method. An outline of the steps: (§1)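 NCI 60-line panel cells. Compound is dissolved in DMSO and diluted in phosphate-buffered saline, with final DMSO below 1%. It is added in duplicate wells to cultures at 6 × 10⁴ cells/ml and held at 37 °C, 5% CO₂, humidified, for 48 h. Cells are diluted 10-fold in saline, counted by Coulter counter and dilution-corrected. Vehicle controls contain PBS plus DMSO.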

A short description of experiment [1]: Growth inhibition of human prostate cancer cells after 48 hrs by coulter counter method. The settings on record: Cancer cell lines. An outline of the steps: as §1
The nature of experiment [2]: Growth inhibition of human CNS cancer cells after 48 hrs by coulter counter method. The settings on record: Cancer cell lines. An outline of the steps: as §1
Experiment [3] in a line: Growth inhibition of human colon cancer cells after 48 hrs by coulter counter method. The settings on record: Cancer cell lines. An outline of the steps:
as §1

Experiment [4] can be described thus: Growth inhibition of human renal cancer cells after 48 hrs by coulter counter method. Conditions: Cancer cell lines. An outline of the steps: as §1
Experiment [5] in a line: Growth inhibition of human ovarian cancer cells after 48 hrs by coulter counter method. Conditions: Cancer cell lines. The procedure, abridged:
as §1

A short description of experiment [6]: Growth inhibition of human breast cancer cells after 48 hrs by coulter counter method. The settings on record: Cancer cell lines. The procedure, abridged: as §1
Another experiment has as its system Melanoma cell. Nature of the experiment: Growth inhibition of human Melanoma cells after 48 hrs by coulter counter method. The procedure, abridged:
as §1

The nature of experiment [7]: Growth inhibition of human leukemia cells after 48 hrs by coulter counter method. The settings on record: Leukemia cell. An outline of the steps: as §1
Where [8] appears, read: read-out: LC50 (the source's name).

Where only a bound is given, the exact number is not on record here.

Regarding `O=c1[nH]cc(F)c(=O)[nH]1` [FLUOROURACIL], the GI50 in the experiment on NSCLC was over 100 µM; in experiment [1] it was 22.7 µM; in [3], 8.4 µM; in [4] it was 45.6 µM; in experiment [5], 61.4 µM; in experiment [6], 76.4 µM. Further, the total growth inhibition concentration (TGI) (with NSCLC; in experiment [1]; in [2]; in experiment [3]; in experiment [4]; in experiment [5]) was over 100 µM in each case. The TGI (in [6]; in the experiment on Melanoma cell; in experiment [7]) was over 100 µM each time. Also, the CC50 (in the experiment with NSCLC (setting [8]); in experiment [2] (setting [8]); in experiment [4] (setting [8]); in experiment [6] (setting [8]); in experiment [7] (setting [8])) was over 100 µM each time.

In general, GI50 refers to the concentration at which growth is held to half of that of the control. The low end stands for more potent growth inhibition, the high end for less potent growth inhibition. A word on the TGI: it is the concentration giving total growth inhibition. A low value points to more potent growth arrest.
